# Compound activity (PubChem)
# A selection: hits, their analogues and other compounds. The true share with any hit is near 2.3%.
# ABCG2 block = ABCG2 efflux pump inhibitors, primary screen, multiplex with ABCB1, IgMXP3 cells, flow cytometry; inhibition, % at 6.6 µM; 0.1% of 190,000 active; JC-1 efflux; Broad substrate specificity ATP-binding cassette transporter ABCG2 (Homo sapiens), Q9UNQ0;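 active means inhibition above 80%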
#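 Test system: ABCG2 IgMXP3 and barcoded ABCB1 CCRF-Adr cell mix; Schedule: cells with compound and JC-1, 10 min at 25 °C, rotating, no wash; Technique: flow cytometry of retained JC-1 fluorescence; Measure: % inhibition of efflux relative to nicardipine and DMSO; Controls: nicardipine high and DMSO low controls.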
# RAM inhibit = inhibitors of the yeast RAM network, primary screen, dse1pr::URA3 reporter, 5-FOA selection | S. cerevisiae dse1pr::URA3 reporter, 5-FOA growth OD615, 2 d; analog-sensitive cbk1-as2 kinase mutant strain | inhibition, % at 50 µM | AID 868, 2007 | 1.8% of 190,000 active;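 active means inhibition above a set limit, 3 SD over mean compound inhibition, cut at about 8.4% in these data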;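 further: inhibition rescues growth on 5-FOA so higher OD means more RAM inhibition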
# Arbovirus anti = antivirals against arbovirus infection, primary screen, cell-based, full library, 10K replicate subset. arbovirus infection cell-based antiviral screen. inhibition, % at 10 µM. 0.37% of 200,000 active. AID 1251, 2008; in the data active means inhibition above about 30%
# ABCB1 block = ABCB1 efflux pump inhibitors, primary screen, cell-based, multiplex, flow cytometry, ABCG2 counter-screen; ATP-dependent translocase ABCB1 (Homo sapiens), P08183; CCRF-Adr cells, JC-1 efflux; inhibition, % at 6.6 µM; 0.067% of 190,000 active; AID 1326, 2008; in the data active means inhibition above about 40%;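 further: higher value means more JC-1 retained so stronger ABCB1 efflux block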
# Target sequence (P08183 whole entry, looked up): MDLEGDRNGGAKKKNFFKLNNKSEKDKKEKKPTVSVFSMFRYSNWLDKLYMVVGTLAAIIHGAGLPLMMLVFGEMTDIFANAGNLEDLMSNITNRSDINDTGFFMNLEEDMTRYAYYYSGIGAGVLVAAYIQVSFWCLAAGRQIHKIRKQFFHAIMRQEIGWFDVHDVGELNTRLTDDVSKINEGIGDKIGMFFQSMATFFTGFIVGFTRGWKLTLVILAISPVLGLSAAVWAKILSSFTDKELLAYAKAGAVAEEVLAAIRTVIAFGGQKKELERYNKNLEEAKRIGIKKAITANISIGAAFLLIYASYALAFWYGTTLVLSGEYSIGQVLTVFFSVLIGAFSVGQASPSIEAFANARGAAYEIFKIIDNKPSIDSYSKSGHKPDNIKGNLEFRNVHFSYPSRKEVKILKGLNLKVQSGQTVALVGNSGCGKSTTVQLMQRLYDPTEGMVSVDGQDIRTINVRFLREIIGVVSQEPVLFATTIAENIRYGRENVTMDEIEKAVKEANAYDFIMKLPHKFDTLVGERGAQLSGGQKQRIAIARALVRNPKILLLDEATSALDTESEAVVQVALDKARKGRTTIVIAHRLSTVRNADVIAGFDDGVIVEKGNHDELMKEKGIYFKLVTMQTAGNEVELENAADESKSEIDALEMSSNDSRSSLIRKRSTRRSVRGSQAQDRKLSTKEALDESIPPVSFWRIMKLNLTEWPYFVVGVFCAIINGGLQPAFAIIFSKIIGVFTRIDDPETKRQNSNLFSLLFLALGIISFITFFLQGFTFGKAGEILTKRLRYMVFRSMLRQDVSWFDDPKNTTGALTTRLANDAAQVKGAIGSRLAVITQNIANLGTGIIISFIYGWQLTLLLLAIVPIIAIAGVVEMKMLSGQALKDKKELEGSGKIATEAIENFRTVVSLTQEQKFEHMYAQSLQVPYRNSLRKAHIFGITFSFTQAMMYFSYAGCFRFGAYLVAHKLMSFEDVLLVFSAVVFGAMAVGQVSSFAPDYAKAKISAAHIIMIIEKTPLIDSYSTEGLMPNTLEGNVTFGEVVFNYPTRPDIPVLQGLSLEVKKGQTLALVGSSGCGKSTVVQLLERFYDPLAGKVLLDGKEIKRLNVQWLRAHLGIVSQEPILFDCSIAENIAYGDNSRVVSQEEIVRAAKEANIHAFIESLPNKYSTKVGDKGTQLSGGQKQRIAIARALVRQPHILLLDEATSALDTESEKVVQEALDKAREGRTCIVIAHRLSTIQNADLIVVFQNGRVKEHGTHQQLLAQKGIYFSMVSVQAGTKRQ
# RAM efflux-def = 5-FOA growth of efflux-deficient control yeast, dose response, counter-screen for RAM network inhibitor project, S. cerevisiae, OD615; shares compounds with RAM inhibit; S. cerevisiae efflux-deficient reporter strain, 5-FOA growth OD615, 2 days; max inhibition, %; 1,200 tested, under 10 active; call rule not given here
# Hits are given with their value; i = inactive; nt = no result given.
SMILES,ABCG2 block,RAM inhibit,Arbovirus anti,ABCB1 block,RAM efflux-def
Cc1ccc(C)c(C(=O)COC(=O)CCCC(=O)Nc2cc(C(F)(F)F)ccc2Cl)c1,i,18,i,i,i
COc1cccc(-c2cc(C(F)(F)F)nc(N3CCN(c4ccccc4)CC3)n2)c1,i,16.4,i,i,i
COc1ccc(N(C)S(=O)(=O)c2cccc(C(=O)OCC(=O)Nc3sc4c(c3C#N)CCCCC4)c2)cc1,i,11.5,i,i,i
CCOC(=O)C1=C(NC(=S)NC(=O)c2ccccc2)c2ccccc2CC1C(C)C (stereo not drawn),i,11.7,i,i,i
Cc1ccccc1NS(=O)(=O)c1cc(C(=O)NCCSC2CCCCC2)ccc1C,i,12.8,i,i,i
COC(=O)C1=CN(Cc2cccs2)C=C(C(=O)OC)C1c1cccc(Cl)c1,i,13,i,i,i
CC(=O)N1CCN(c2ccc([N+](=O)[O-])cc2C#N)CC1,i,i,i,i,nt
CCCCCOc1ccc(CSc2ncn[nH]2)cc1,i,23.9,i,i,i
OC(COCC(F)(F)C(F)(F)C(F)(F)C(F)F)Cn1c2ccc(Cl)cc2c2cc(Cl)ccc21 (stereo not drawn),i,18,i,i,i
CCn1nc(C)cc1Nc1ccccc1,i,i,i,i,nt
Cc1ccc(S(=O)(=O)N2CCC(=O)N(C(COCc3cccc(Cl)c3)Cc3ccccc3)CC2)cc1 (stereo not drawn),i,15,i,i,i
CCCCCCCCNC(=O)CC(NS(=O)(=O)c1ccc(NC(C)=O)cc1)C(C)C (stereo not drawn),i,13,i,i,i
COc1ccc(-c2c/c(=N\c3nc(-c4ccccc4)c(C)s3)c3ccccc3o2)cc1O,i,11.4,i,i,i
Cc1cc(O)cc2c1C(c1ccc(F)cc1)CC1(CC(C)(C)NC(=S)N1)O2 (stereo not drawn),i,i,i,i,nt
O=C(NCCc1ccccc1)C1CCN(S(=O)(=O)c2cccnc2)CC1,i,i,i,i,nt
COc1ccc(CC(=O)n2nc(-c3ccc(Cl)cc3)nc2NCc2ccco2)cc1,i,14,i,i,i
COc1ccc(/C([O-])=C(/C(=S)Nc2ccc(C)c(C)c2)n2c[n+](C)c3ccccc32)cc1OC,i,i,i,i,nt
FC(F)Sc1ccc(NC(=S)NC(c2ccccc2)c2ccccc2)cc1,i,19,i,i,i
CCCCP(=O)(CCCC)CCP(=O)(c1ccccc1)c1ccccc1,i,i,i,i,nt
CCOC(=O)/C(=N/Nc1ccc(C)cc1)S(=O)(=O)c1ccc(Cl)cc1,i,12,i,i,i
O=C(CCCN1C(=O)/C(=C/c2cccs2)SC1=S)Nc1ccccn1,i,i,i,i,nt
COc1cc(NS(C)(=O)=O)cc(OC)c1OC,i,i,i,i,nt
CCCC(=O)n1nc(-c2ccc(C)cc2)nc1NCc1ccco1,i,i,i,i,nt
CO/N=C/C(=N\Nc1ccc(OC)cc1)C(=O)c1ccc(OC)cc1,i,12,i,i,i
Cc1cc(-c2nnc3n2CCCCC3)c(C)n1-c1ccccc1,i,i,i,i,nt
SMILES,ABCG2 block,RAM inhibit,Arbovirus anti,ABCB1 block,RAM efflux-def
O=C(NCC(=O)N(c1ccccc1)C(C(=O)NC1CCCCC1)c1cccnc1)c1cccs1 (stereo not drawn),i,i,i,i,nt
O=C(CN1C(=O)NC2(CCCCC2)C1=O)N1CCN(S(=O)(=O)c2ccccc2)CC1,i,i,i,i,nt
COc1ccc(C(=O)OCC(=O)c2ccc(C3CCCCC3)cc2)cc1,i,11,i,i,i
Nc1cc(=O)[nH]c(SCC(=O)N2CCCc3ccccc32)n1,i,i,i,i,nt
O=C(O)CCN1CCc2ccccc21,i,i,i,i,nt
O=S(=O)(c1ccccc1)n1nc(-c2ccccc2)nc1NCc1ccco1,i,16,i,i,i
CC(=O)NCCC1CCCCN1Cc1nc(Cc2cccc(C(F)(F)F)c2)no1 (stereo not drawn),i,i,i,i,nt
COC(=O)C/C=C/[C@@H](C)[C@@H](/C=N/OC[C@H]1O[C@H](c2ccccc2)C=C[C@@H]1Oc1ccc(OC)cc1)NS(=O)(=O)c1ccc(C)cc1,i,16,i,i,i
CCOC(=O)c1c(NC(=O)c2ccccc2)sc2c1CCc1ccccc1-2,i,i,i,i,nt
N=c1n(Cc2ccc(Cl)cc2)c2ccccc2n1CC(O)COc1ccccc1 (stereo not drawn),i,i,i,i,nt
CCOC(=O)CCCSc1nnc(CCCCCN2C(=O)c3cccc4cccc(c34)C2=O)o1,i,14,i,i,i
CCOC(=O)C1(CC2CC2)CCN(C(=O)c2cc(C)nc3ccc(CC)cc23)CC1,i,i,i,i,nt
O=C(CNC(=S)N(Cc1ccccc1)Cc1ccccc1F)NCCc1ccc(Cl)cc1,i,36,i,i,i
O=C(c1cccs1)n1nc(-c2ccc(Cl)cc2)nc1NCc1ccco1,i,13,i,i,i
CCOC(=O)c1c(-c2ccc(C)s2)csc1NC(=O)c1cccs1,i,i,i,i,nt
CSc1ccc(/C=N/NC(=O)c2cc(O)cc(O)c2)cc1,i,i,i,i,nt
Cn1c(SCC(=O)N2CCc3ccccc32)nnc1-c1ccc(S(=O)(=O)N2CCCC2)cc1,i,12,i,i,i
O=C(COC(=O)CCN1C(=O)/C(=C\C=C\c2ccccc2)SC1=S)Nc1ccc(Br)cc1,i,16,i,i,i
Cc1cccc(N(C)C(=S)Oc2ccc3ccccc3c2)c1,i,12,i,i,i
COC(=O)c1ccc(NC2=C(Cl)C(=O)OC2OC(=O)c2ccccc2)cc1 (stereo not drawn),i,i,i,i,nt
COc1ccc(CC(=O)OCC(=O)NCc2ccc(Cl)cc2)cc1,i,i,i,i,nt
Cc1cccc(NC(=O)/C(C#N)=C/c2ccc(Sc3ccccc3)o2)c1C,i,14.2,i,i,i
CCNC(=S)N(CCc1c(C)[nH]c2ccc(C)cc12)Cc1cccs1,i,i,i,i,nt
CCn1c(SCC(=O)Nc2ccc(N3CCOCC3)c(Cl)c2)nnc1-c1ccc(N)cc1,i,i,i,i,nt
COc1ccc(OC)c(NC(=O)Cn2cc(C(=O)c3ccco3)c3ccccc32)c1,i,i,i,i,nt
CCC(=O)NS(=O)(=O)c1ccc(N=NN2CCCCC2)cc1,i,i,i,i,nt
CCOc1ccccc1NC(=O)C(OC(=O)c1ccccc1)c1ccccc1 (stereo not drawn),i,i,i,i,nt
CCOC(=O)c1c(C)[nH]c(C(=O)CSc2nccc(C)n2)c1C,i,i,i,i,nt
CCCOc1ccc(N2C(=O)CC(N(CCc3ccccc3)C(=O)c3ccccc3)C2=O)cc1 (stereo not drawn),i,12.0,i,i,i
